Assay results reported in ChEMBL document CHEMBL1158388, “Preparation of spermine conjugates with acidic retinoids with potent ribonuclease P inhibitory activity” (Eur J Med Chem, 2009).

Test: Inhibition of Dictyostelium discoideum AX2 RNase P by double reciprocal plot
Procedure, shortened: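 RNase P purified from D. discoideum wild-type cells; 37 °C reactions in buffer D (50 mM Tris/HCl pH 7.6, 10 mM NH4Cl, 5 mM MgCl2, 5 mM DTT) with 2–5 fmol in vitro labeled S. pombe pre-tRNASer transcript and 1.3 µg enzyme-fraction protein, 10% DMSO; stopped with formamide/EDTA dye. Ki from slopes of 1/v vs 1/[pre-tRNA] plots replotted against inhibitor concentration.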

Compound	Ki
C/C(=C\c1ccc(C(=O)O)cc1)c1ccc2c(c1)C(C)(C)CCC2(C)C	45 µM
CC1=C(/C=C/C(C)=C/C=C/C(C)=C/C(=O)NCCCNCCCCNCCCN)C(C)(C)CCC1	2.4 µM
CC1=C(/C=C/C(C)=C/C=C/C(C)=C/C(=O)N(CCCN)CCCCN(CCCN)C(=O)/C=C(C)/C=C/C=C(C)/C=C/C2=C(C)CCCC2(C)C)C(C)(C)CCC1	1.1 µM
COc1cc(C)c(/C=C/C(C)=C/C=C/C(C)=C/C(=O)O)c(C)c1C [ACITRETIN]	8 µM
CCOC(=O)c1ccc(/C=C(\C)c2ccc3c(c2)C(C)(C)CCC3(C)C)cc1 [AROTINOID]	4350 µM
CCS(=O)(=O)c1ccc(/C=C(\C)c2ccc3c(c2)C(C)(C)CCC3(C)C)cc1 [ETAROTENE]	3600 µM
CC1=C(/C=C/C(C)=C/C=C/C(C)=C\C(=O)O)C(C)(C)CCC1 [ISOTRETINOIN]	20 µM
COc1cc(C)c(/C=C/C(C)=C/C=C/C(C)=C/C(=O)NCCCNCCCCNCCCN)c(C)c1C [N1-Acitretinylspermine]	2.45 µM
CC1=C(/C=C/C(C)=C/C=C/C(C)=C/CO)C(C)(C)CCC1 [RETINOL]	1480 µM
CC1=C(/C=C/C(C)=C/C=C/C(C)=C/C(=O)O)C(C)(C)CCC1 [TRETINOIN]	15 µM
